The data set in a line: Toxicity liver stage against HepG2, at 10uM. In kind it is cell-based. Set-up: test concentration 10 uM, cell line HepG2-A16-CD81EGFP. As to conditions: human, HepG2-A16-CD81EGFP cells; read-out: INHIBITION
Put shortly: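 Uninfected HepG2-A16-CD81EGFP cells, 3 × 10^3 per well, 1536-well, plated on prespotted compound at 10 μM final, parasite-free screening media added to match infected plates; puromycin 10 μM positive, DMSO 0.5% negative; run in parallel with 48 h PbLuc assay at 37 °C, 5% CO2; viability by CellTiter-Glo luminescence, normalized to controls.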
As for `CN(C)CCN1C(=O)CCC12CCCN(C(=O)N(C)C)CC2` (centres undefined), the cytotoxicity at 10 µM was found to be 4.56%.
In the case of `O=C(c1cnn2c1OCCC2)N1CCC2(CC1)OCCO2` it was 7.91%.
With `COc1cccc(-c2nccnc2C2CCN(C(C)=O)CC2)c1`, the cytotoxicity at 10 µM is 1.47%.
To `Cc1cc(C(=O)NC(C)Cc2ccc(N(C)C)cc2)n(C)n1` (centres undefined) belongs 1.19%; to `CC(c1nc(C2CC2)no1)N1CCN(CCOCC(F)(F)F)CC1` (centres undefined), -8.6%; to `CC(NCC1(N(C)C)CCOCC1)c1ccc(SC(F)F)cc1` (centres undefined), -0.79%.
In the case of `O=C(NCCc1ccncc1)c1cccc(S(=O)(=O)NC2CC2)c1` it was -151%.
In the case of `Cc1nc(C(C)C)sc1C(=O)N1CCN(C2CN3CCC2CC3)CC1` (centres undefined), the cytotoxicity at 10 µM is 3.79%.
To `CCc1nc(CN(C)Cc2ncc(-c3cccs3)o2)cs1` belongs 9.15%; to `CNC(=O)N1C[C@@H]2C[C@H](C(=O)Nc3cccnc3)[C@H](C1)O2`, -76.2%; to `O=S(=O)(c1cccnc1)N1CCN(Cc2nc(-c3ccco3)cs2)CC1`, 5.94%.
To `C[C@@H]1CN(Cc2nnc(-c3cccnc3)o2)CC[C@]1(C)O` belongs 10.1%; to `Cc1c(CN2CCc3nc4sccc4c(=O)n3CC2)cnn1C`, -2.75%; to `CN(CCCOc1ccccc1Cl)C(=O)CN1C[C@H]2CC[C@@H](CC1=O)N2`, -11.9%.
Take `Cc1nn(C)c(N2CCOCC2)c1CNCc1ccc2c(c1)OCO2`: the cytotoxicity at 10 µM is -17.8%.
In the case of `O=C(NC1CC1)[C@@H]1CCO[C@@H]2CCN(Cc3ccco3)C[C@H]21` it was -86.6%.
For `CC(C)(C)C(=O)N1CCC2(CNS(=O)(=O)c3cnccc3O2)C1` (centres undefined), the cytotoxicity at 10 µM came out at 10.2%.
In the case of `COCCN1CCN(CC2CCCCO2)CC1` (centres undefined) it was 6.29%.
In the case of `CN(C)c1cc(CNC(=O)Nc2nnc(C3CC3)s2)ccn1` it was -10.8%; in that of `CC(C)(CO)Nc1cc(-c2ccncc2)ncn1`, -0.89%; in that of `CCOc1ccc(CN2CCNC(C(=O)NC3CC3)C2)cc1CO` (centres undefined), 2.95%.
In the case of `Cc1cc2c(N)nc(=O)n(CC(=O)Nc3ccccc3)c2s1` it was 1.54%.
For `CCS(=O)(=O)N1CCC2(CC1)CC(OCC1CC1)CO2` (centres undefined), the cytotoxicity at 10 µM was 7.92%.
To `O=C(NCC1CC1)[C@H]1CC[C@@H]2[C@@H](CCN2Cc2nccs2)O1` belongs 6.93%; to `Cc1ccc(CNC(=O)c2c[nH]nc2NC(=O)C2COCCO2)cc1` (centres undefined), -9.95%.
To `COCCCN(C)c1ncccc1I` belongs 2.28%.
In the case of `CN(Cc1ccc2c(c1)OCO2)Cc1nc2c(cnn2C)c(=O)[nH]1` it was -3.63%.
Take `COc1ccc(NC(=O)C2OC(c3cccs3)=NN2C(C)=O)cc1OC` (centres undefined): the cytotoxicity at 10 µM is -2.19%.
In the case of `CS(=O)(=O)NC1CCCN(C(=O)Nc2cccnc2)C1` (centres undefined) it was -14.2%.
To `Cc1ccc(C(=O)N(CC(=O)O)CC(C)C)cc1F` belongs -4.07%; to `CCN1CCCC1CNCc1cc2cc3c(cc2[nH]c1=O)OCCO3` (centres undefined), 5.07%; to `CC(C)NC(=O)CC(C)NC(=O)N(C)Cc1cc(Cl)cn1C` (centres undefined), -0.414%.
To `Cc1cccc2nc(CN3CCC(N4CCN(C)C4=O)CC3)cn12` belongs -0.337%; to `CCS(=O)(=O)N1CCCC2(COCCN(c3ccccn3)C2)C1` (centres undefined), -1.02%.
In the case of `Cc1nn(C)c2ncc(CN3CCN(c4ncccn4)CC3)cc12`, the cytotoxicity at 10 µM is -0.234%.
To `OC(CNc1nc(C2CCCC2)nc2c1CCNCC2)C(F)(F)F` (centres undefined) belongs -4.78%.
Take `CN1CCN(CCc2ncnn2-c2ccc3c(c2)OCO3)CC1`: the cytotoxicity at 10 µM is -0.00326%.
On to `O[C@@H]1C[C@@H](c2nc(-c3ccccc3)no2)N(Cc2cccnc2)C1`, for which the cytotoxicity at 10 µM was 3.69%.
To `COc1cc(F)c(S(=O)(=O)N2c3ncccc3NC(=O)C2C)cc1OC` (centres undefined) belongs -1.92%.

Values taken from ChEMBL document CHEMBL4513216, “Probing the Open Global Health Chemical Diversity Library for Multistage-Active Starting Points for Next-Generation Antimalarials” (ACS Infect Dis, 2020).
